Measurements published in ChEMBL document CHEMBL4024781, “Comprehensive Synthesis of Amino Acid-Derived Thiazole Peptidomimetic Analogues to Understand the Enigmatic Drug/Substrate-Binding Site of P-Glycoprotein” (J Med Chem, 2018).

Columns and labels:
P-gp (ABCB1) [1] = target: T1, P-gp (ABCB1) (Homo sapiens, UniProt P08183); test: Activation of human P-gp expressed in high five insect cell membrane vesicles by measuring the vanadate-sensitive ATPase activity of P-gp at 2.5 uM preincubated for 5 mins in the presence of sodium orthovanadate measured after 20 mins by colorimetric method; conditions: read-out: Activity
P-gp (ABCB1) [2] = target: T1, P-gp (ABCB1); test: Activation of human P-gp expressed in high five insect cell membrane vesicles by measuring the vanadate-sensitive ATPase activity of P-gp at 0.05 uM preincubated for 5 mins in the presence of sodium orthovanadate measured after 20 mins by colorimetric method; conditions: read-out: Activity
P-gp (ABCB1) [3] = target: T1, P-gp (ABCB1); test: Activation of human P-gp expressed in high five insect cell membrane vesicles by measuring the vanadate-sensitive ATPase activity of P-gp at 0.5 uM preincubated for 5 mins in the presence of sodium orthovanadate measured after 20 mins by colorimetric method; conditions: read-out: Activity
P-gp (ABCB1) [4] = target: T1, P-gp (ABCB1); test: Inhibition of human P-gp expressed in high five insect cell membrane vesicles by measuring the vanadate-sensitive ATPase activity of P-gp at 2.5 uM preincubated for 5 mins in the presence of sodium orthovanadate measured after 20 mins by colorimetric method
P-gp (ABCB1) [5] = target: T1, P-gp (ABCB1); test: Inhibition of human P-gp expressed in high five insect cell membrane vesicles by measuring the vanadate-sensitive ATPase activity of P-gp at 0.5 uM preincubated for 5 mins in the presence of sodium orthovanadate measured after 20 mins by colorimetric method
[6] = Cytotoxicity in P-gp tranfected HEK293 cells assessed as cell survival at 10 uM after 72 hrs by MTT assay; assay type: ADME, cell-based; conditions: human, P-gp transfected HEK293 cells
Procedure, shortened: (§1)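 HEK293 cells stably transfected with empty pcDNA3.1 vector or ABCB1 vector, kept in DMEM with 10% FBS, 1% penicillin/streptomycin, and 2 mg/mL G418 at 37°C in 5% CO2. Cells were seeded at 5000/well, and after 24 h treated with test compound alone, diluted from 10 mM DMSO stocks into medium. After 72 h, viability was read by MTT (4 mg/mL, 4 h), with formazan dissolved in DMSO and absorbance read at 570 nm.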

[7] = Cytotoxicity in parental HEK293-pcDNA 3.1 transfected cells assessed as cell survival at 10 uM after 72 hrs by MTT assay; assay type: cell-based; conditions: human, parental HEK293 cells transfected with pcDNA 3.1; procedure, shortened: as §1

T1 sequence (P08183 whole entry): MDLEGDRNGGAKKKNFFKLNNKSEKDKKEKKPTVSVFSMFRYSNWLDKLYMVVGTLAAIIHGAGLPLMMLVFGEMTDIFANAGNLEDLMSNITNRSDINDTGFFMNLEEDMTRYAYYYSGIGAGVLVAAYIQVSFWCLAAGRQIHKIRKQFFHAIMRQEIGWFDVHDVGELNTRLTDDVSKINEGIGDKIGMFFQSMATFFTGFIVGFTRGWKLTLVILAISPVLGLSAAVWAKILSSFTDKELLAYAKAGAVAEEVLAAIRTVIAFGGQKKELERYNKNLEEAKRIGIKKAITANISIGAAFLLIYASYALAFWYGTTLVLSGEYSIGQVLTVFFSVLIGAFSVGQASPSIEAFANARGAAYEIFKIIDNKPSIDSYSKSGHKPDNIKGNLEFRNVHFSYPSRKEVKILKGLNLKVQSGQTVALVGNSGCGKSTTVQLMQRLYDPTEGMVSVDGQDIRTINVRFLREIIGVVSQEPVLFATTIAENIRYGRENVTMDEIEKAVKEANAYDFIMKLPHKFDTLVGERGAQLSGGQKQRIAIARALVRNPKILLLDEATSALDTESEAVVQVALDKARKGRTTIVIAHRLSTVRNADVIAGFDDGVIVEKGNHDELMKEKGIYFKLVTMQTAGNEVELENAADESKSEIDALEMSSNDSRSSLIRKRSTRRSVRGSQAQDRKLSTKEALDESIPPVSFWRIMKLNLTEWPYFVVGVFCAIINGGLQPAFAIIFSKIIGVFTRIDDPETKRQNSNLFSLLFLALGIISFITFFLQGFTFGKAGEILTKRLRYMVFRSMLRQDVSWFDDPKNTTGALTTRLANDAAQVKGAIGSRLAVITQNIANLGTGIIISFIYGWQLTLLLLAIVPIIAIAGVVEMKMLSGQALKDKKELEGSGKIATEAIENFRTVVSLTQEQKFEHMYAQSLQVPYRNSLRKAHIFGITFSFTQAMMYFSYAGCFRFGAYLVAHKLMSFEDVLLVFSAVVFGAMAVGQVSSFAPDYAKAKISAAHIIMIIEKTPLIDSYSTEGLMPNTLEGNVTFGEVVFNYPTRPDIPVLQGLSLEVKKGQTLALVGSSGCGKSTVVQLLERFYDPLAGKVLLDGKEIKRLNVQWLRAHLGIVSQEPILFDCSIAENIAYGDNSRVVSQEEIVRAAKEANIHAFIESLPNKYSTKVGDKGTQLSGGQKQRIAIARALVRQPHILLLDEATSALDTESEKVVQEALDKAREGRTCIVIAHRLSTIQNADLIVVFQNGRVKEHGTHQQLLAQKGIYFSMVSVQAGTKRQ

Row | SMILES | activity at 20 min, 2.5 µM (P-gp (ABCB1) [1]) | activity at 20 min, 0.5 µM (P-gp (ABCB1) [3]) | other results
1 | COc1cc(CC(=O)N[C@H](c2nc(C(=O)NC3CCC(F)(F)CC3)cs2)C(C)C)cc(OC)c1OC | 70.2% |  | 
2 | COc1cc(C(=O)N[C@H](c2nc(C(=O)Nc3ccccc3NC(=O)c3ccccc3)cs2)C(C)C)cc(OC)c1OC |  | 52% | activity at 20 min, 0.05 µM (P-gp (ABCB1) [2]): ≤ 10%
3 | COc1cc(C(=O)N[C@H](c2nc(C(=S)NC3CCCCC3)cs2)C(C)C)cc(OC)c1OC | 27% | ≤ 10% | 
4 | COc1cc(C(=O)N[C@H](c2nc(C(=O)Nc3ccccc3C(=O)c3ccc(N=[N+]=[N-])cc3)cs2)C(C)C)cc(OC)c1OC | 169% | 148% | 
5 | COc1cc(C(=O)N[C@H](c2nc(C(=O)Nc3ccccc3Cc3ccccc3)cs2)C(C)C)cc(OC)c1OC |  | 112% | activity at 20 min, 0.05 µM (P-gp (ABCB1) [2]): 15%
6 | COc1cc(C(=O)N[C@H](c2nc(C(=O)NC3CC3)cs2)C(C)C)cc(OC)c1OC |  | ≤ 10% | activity at 20 min, 0.05 µM (P-gp (ABCB1) [2]): ≤ 10%
7 | COc1cc(C(=O)NC(c2nc(C(=O)NC3CCC(C(F)(F)F)CC3)cs2)C(C)C)cc(OC)c1OC (stereo not drawn) |  | ≤ 10% | inhibition at 20 min, 2.5 µM (P-gp (ABCB1) [4]): 21.7%
8 | COc1cc(C(=O)N[C@H](c2nc(C(=O)Nc3ccc(F)cc3)cs2)C(C)C)cc(OC)c1OC | 244% | 59.5% | 
9 | COc1cc(C(=O)N[C@H](c2nc(C(=O)NC3CCN(c4ncccn4)CC3)cs2)C(C)C)cc(OC)c1OC | 83% | 17.1% | 
10 | CC(C)[C@H](NC(=O)c1ccccc1N=[N+]=[N-])c1nc(C(=O)Nc2ccccc2C(=O)c2ccccc2)cs1 | 182% | 142% | 
11 | COc1cc(C(=O)N[C@H](c2nc(C(=O)NC34CC5CC(CC(C5)C3)C4)cs2)C(C)C)cc(OC)c1OC |  | ≤ 10% | activity at 20 min, 0.05 µM (P-gp (ABCB1) [2]): ≤ 10%
12 | CC(C)[C@H](NC(=O)c1cnc2ccccc2c1)c1nc(C(=O)NC2CCC(F)(F)CC2)cs1 | 83.9% |  | 
13 | COc1cc(C(=O)N[C@H](c2nc(C(=O)NCC3CCC(F)(F)CC3)cs2)C(C)C)cc(OC)c1OC | 20.7% |  | inhibition at 20 min, 0.5 µM (P-gp (ABCB1) [5]): 27%
14 | COc1cc(C(=O)N[C@H](c2nc(C(=O)Nc3ccccc3C(=O)c3ccc(Br)cc3)cs2)C(C)C)cc(OC)c1OC |  | 149% | activity at 20 min, 0.05 µM (P-gp (ABCB1) [2]): 309%
15 | COc1cc(C(=O)N[C@H](c2nc(C(=O)N[C@H]3CCCc4ccccc43)cs2)C(C)C)cc(OC)c1OC | 123% | 108% | 
16 | CC(C)[C@H](NC(=O)c1ccc(N=[N+]=[N-])cc1)c1nc(C(=O)Nc2ccccc2C(=O)c2ccccc2)cs1 | 164% | 135% | 
17 | COc1cc(C(=O)N[C@H](c2nc(C(=O)N3CCC(=O)CC3)cs2)C(C)C)cc(OC)c1OC | ≤ 10% | ≤ 10% | 
18 | COc1cc(C(=O)NC(c2nc(C(=O)NCC3CCC(N)CC3)cs2)C(C)C)cc(OC)c1OC (stereo not drawn) | ≤ 10% | ≤ 10% | 
19 | COc1cc(C(=O)N[C@H](c2nc(C(=O)N3CCC(N4CCCCC4)CC3)cs2)C(C)C)cc(OC)c1OC | 47.2% | 37.2% | 

Row | SMILES | activity at 20 min, 2.5 µM (P-gp (ABCB1) [1]) | activity at 20 min, 0.5 µM (P-gp (ABCB1) [3]) | other results
20 | COc1cc(C(=O)N[C@H](c2nc(C(=O)N3CCC(F)(F)CC3)cs2)C(C)C)cc(OC)c1OC | 55.9% | 40.9% | 
21 | COc1cc(C(=O)N[C@H](c2nc(C(=O)NCCCC(F)(F)F)cs2)C(C)C)cc(OC)c1OC | 77.3% | 17.1% | 
22 | COc1cc(C(=O)N[C@H](c2nc(C(=O)NC3CCOCC3)cs2)C(C)C)cc(OC)c1OC | ≤ 10% | 26.9% | 
23 | COc1ccc(C(=O)N[C@H](c2nc(C(=O)NC3CCC(F)(F)CC3)cs2)C(C)C)cc1 | 35.8% |  | 
24 | COc1cc(C(=O)N[C@H](c2nc(C(=O)NCC3CCNCC3)cs2)C(C)C)cc(OC)c1OC | ≤ 10% | 23% | 
25 | COc1cc(C(=O)N[C@H](c2nc(C(=O)N3CCC(C(F)(F)F)CC3)cs2)C(C)C)cc(OC)c1OC | 75.6% | 13.3% | 
26 | COc1cc(NC(=O)c2csc([C@@H](NC(=O)c3ccccc3C(=O)c3ccccc3)C(C)C)n2)cc(OC)c1OC |  | 46% | activity at 20 min, 0.05 µM (P-gp (ABCB1) [2]): ≤ 10%
27 | CC(C)[C@H](NC(=O)c1ccccc1)c1nc(C(=O)NC2CCC(F)(F)CC2)cs1 | 10.5% |  | 
28 | COc1cc(C(=O)NCc2nc(C(=O)NC3CCC(F)(F)CC3)cs2)cc(OC)c1OC | 13% | ≤ 10% | 
29 | COc1cc(C(=O)C(=O)N[C@H](c2nc(C(=O)NC3CCC(F)(F)CC3)cs2)C(C)C)cc(OC)c1OC | 178% |  | 
30 | COc1cc(C(=O)N[C@H](c2nc(C(=O)NC3CCC3)cs2)C(C)C)cc(OC)c1OC | ≤ 10% | 25.3% | 
31 | COc1cc(C(=O)N[C@H](c2nc(C(=O)NC3CCS(=O)(=O)CC3)cs2)C(C)C)cc(OC)c1OC | ≤ 10% | ≤ 10% | 
32 | COc1cc(C(=O)N[C@H](c2nc(C(=O)Nc3ccccc3C(=O)Nc3ccccc3)cs2)C(C)C)cc(OC)c1OC |  | 142% | activity at 20 min, 0.05 µM (P-gp (ABCB1) [2]): 21%
33 | CC(C)[C@H](NC(=O)C1CCOCC1)c1nc(C(=O)NC2CCC(F)(F)CC2)cs1 | ≤ 10% |  | 
34 | COc1cc(C(=O)N[C@H](c2nc(C(=O)Nc3ccccc3Oc3ccccc3)cs2)C(C)C)cc(OC)c1OC |  | 88% | activity at 20 min, 0.05 µM (P-gp (ABCB1) [2]): ≤ 10%
35 | COc1cc(C(=S)N[C@H](c2nc(C(=S)NC3CCC(F)(F)CC3)cs2)C(C)C)cc(OC)c1OC | 64% | 25% | 
36 | CC(C)[C@H](NC(=O)c1cncnc1)c1nc(C(=O)NC2CCC(F)(F)CC2)cs1 | ≤ 10% |  | 
37 | COc1ccc(C(=O)N[C@H](c2nc(C(=O)NC3CCC(F)(F)CC3)cs2)C(C)C)cc1OC | 11.9% |  | 
38 | COc1cc(C(=O)N[C@H](c2nc(C(=O)NC3CCNCC3)cs2)C(C)C)cc(OC)c1OC | 14.5% | 46.3% | 

Row | SMILES | activity at 20 min, 2.5 µM (P-gp (ABCB1) [1]) | activity at 20 min, 0.5 µM (P-gp (ABCB1) [3]) | other results
39 | CC(C)[C@H](NC(=O)c1cscn1)c1nc(C(=O)NC2CCC(F)(F)CC2)cs1 | 49.7% |  | 
40 | COc1cc(C(=O)N[C@H](c2nc(C(=O)NC3CCN(Cc4ccccc4)CC3)cs2)C(C)C)cc(OC)c1OC | 154% | 169% | 
41 | CC(C)[C@H](NC(=O)c1cccc(N=[N+]=[N-])c1)c1nc(C(=O)Nc2ccccc2C(=O)c2ccccc2)cs1 | 194% | 122% | 
42 | COc1cc(C(=O)N[C@H](c2nc(C(=O)N3CCC(N)CC3)cs2)C(C)C)cc(OC)c1OC | ≤ 10% | 45.4% | 
43 | COc1cc(C(=O)N[C@H](c2nc(C(=O)NC3CCN(C(=O)OC(C)(C)C)CC3)cs2)C(C)C)cc(OC)c1OC | 48% | 52.7% | 
44 | COc1cc(C(=O)N[C@H](c2nc(C(=O)NC3CCC(C)(C)CC3)cs2)C(C)C)cc(OC)c1OC | 34.3% | ≤ 10% | 
45 | COc1cc(C(=O)N2CCCC2c2nc(C(=O)NC3CCC(F)(F)CC3)cs2)cc(OC)c1OC (stereo not drawn) | 21% | ≤ 10% | 
46 | COc1cc(C(=O)Nc2nc(C(=O)NC3CCC(F)(F)CC3)cs2)cc(OC)c1OC | 60.2% | 53.9% | 
47 | CC(C)[C@H](NC(=O)c1ccc(N=[N+]=[N-])cc1)c1nc(C(=O)Nc2ccccc2C(=O)c2ccc(Br)cc2)cs1 | 84.7% | 99.4% | 
48 | CC(C)[C@H](N)c1nc(C(=O)NC2CCC(F)(F)CC2)cs1 | ≤ 10% | ≤ 10% | 
49 | COc1cc(C(=O)N[C@H](c2nc(C(=O)Nc3cccc(C(=O)c4ccccc4)c3)cs2)C(C)C)cc(OC)c1OC |  | 143% | activity at 20 min, 0.05 µM (P-gp (ABCB1) [2]): 13%
50 | COc1cc(C(=O)N[C@H](c2nc(C(=O)N(C3CCCCC3)C3CCCCC3)cs2)C(C)C)cc(OC)c1OC | 134% | 109% | 
51 | COc1cc(C(=O)N[C@H](c2nc(C(=O)Nc3cc(F)c(F)c(F)c3)cs2)C(C)C)cc(OC)c1OC | 176% | 57% | 
52 | COc1cc(C(=S)N[C@H](c2nc(C(=S)NC3CCCCC3)cs2)C(C)C)cc(OC)c1OC | 92% | 65% | 
53 | COc1cc(C(=O)N[C@H](c2nc(C(=O)NC3CCC(=O)CC3)cs2)C(C)C)cc(OC)c1OC | ≤ 10% | 13.1% | 
54 | COc1cc(C(=O)NC(CC(C)C)c2nc(C(=O)NC3CCC(F)(F)CC3)cs2)cc(OC)c1OC (stereo not drawn) | 68% | 16% | 
55 | COc1cc(C(=O)N[C@H](c2nc(C(=O)NC3CCCC3)cs2)C(C)C)cc(OC)c1OC | ≤ 10% | ≤ 10% | 
56 | O[C@@H](COc1cccc2ncccc12)CN1CCN([C@@H]2c3ccccc3[C@@H]3[C@H](c4ccccc42)C3(F)F)CC1 [ZOSUQUIDAR] |  |  | viability at 72 h, 10 µM [6]: > 80%; viability at 72 h, 10 µM [7]: > 80%
